Experimental data collected from several papers.
Protocols differ between the studies behind these lines.
Target: Death-associated protein kinase 3 (DAPK3, Homo sapiens, UniProt O43293)

C[C@@H]1CCN(c2nccc(-c3cnn4ncccc34)n2)C1 has a remaining binding of 69% (binding; 1 µM).
O=C(c1ccc(Nc2ncc(Cl)c(-c3cc4ccccc4s3)n2)cc1)N1CCC(N2CCCC2)CC1 gave a remaining binding of 11% (binding; competition with immobilised ligand; 1 µM).
c1cnn2ncc(-c3ccnc(N4CCC45COC5)n3)c2c1 gave a remaining binding of 73% (binding; 1 µM).
With c1cncc(-c2cccc(Nc3nccc(NC4CCCCC4)n3)c2)c1 the remaining binding was 85% (binding; competition with immobilised ligand; 10 µM).
O=C(NCCCN1CCOCC1)c1ccc(Nc2ncc(Cl)c(-c3ccc(Cl)s3)n2)cc1 gave a remaining binding of 17% (binding; competition with immobilised ligand; 1 µM).
For CCN1CCN(Cc2ccc(C(=O)Nc3ccc(C)c(Oc4ccc5c(c4)CC(=O)N5)c3)cc2C(F)(F)F)CC1, the remaining binding was 100% (binding; competition with immobilised ligand; 1 µM).
With COc1cnc(Nc2cccc(S(N)(=O)=O)c2)nc1N1CCN(c2ccccc2)C(=O)C1 the remaining binding was 92% (binding; competition with immobilised ligand; 1 µM).
CN(CCCC(F)(F)F)c1nccc(-c2cnn3ncccc23)n1 gave a remaining binding of 90% (binding; 1 µM).
O=C(NCCCN1CCOCC1)c1ccc(Nc2nccc(-c3cc4ccccc4s3)n2)cc1 gave a remaining binding of 9.7% (binding; competition with immobilised ligand; 1 µM).
COc1cnc(Nc2cccc(S(N)(=O)=O)c2)nc1N1CCN(c2ccccc2)CC1 has a remaining binding of 76% (binding; competition with immobilised ligand; 1 µM).
The remaining binding of CNC(=O)Nc1ccc2c(c1)CC[C@@]21OC(=O)N(CC(=O)N(Cc2ccc(F)cc2)[C@@H](C)C(F)(F)F)C1=O is reported as 86% (cell-free assay; competition with immobilised ligand; 1 µM).
COc1ncc2cc3ccccc3nc2c1C#N gave a remaining binding of 98% (cell-free assay; competition with immobilised ligand; 5 µM).
With CN(C)c1ncnc(-c2ccc3nc(Nc4cc(CN5CCN(C(=O)CC(F)(F)F)CC5)ccn4)[nH]c3c2)c1Cl the remaining binding was 99% (cell-free assay; competition with immobilised ligand; 1 µM).
CN(C)c1nccc(-c2cnc3ncccn23)n1 has a remaining binding of 91% (binding; 1 µM).
With COc1ccc2cc(OCC3(C(=O)O)CN(C(=O)c4ccc(F)cc4)C3)ccc2c1 the remaining binding was 100% (cell-free assay; competition with immobilised ligand; 1 µM).
C[C@@H](c1ccc(-n2cnc3c(N)ncnc32)cc1)N1CCc2nn(C)c(Cc3ccccc3)c2C1=O has a remaining binding of 87% (binding; competition with immobilised ligand; 0.1 µM).
For O=C1NC(c2ccccn2)Sc2ccccc21 (stereo not shown), the remaining binding was 0% (cell-free assay; competition with immobilised ligand; 1 µM).
O=C(NCC1CCOCC1)c1n[nH]cc1NC(=O)c1c(F)cccc1F has a remaining binding of 94% (binding; competition with immobilised ligand; 1 µM).
CNC(=O)Nc1ccc2c(c1)[C@@]1(CC2)OC(=O)N(CC(=O)N(Cc2ccc(F)cc2)[C@@H](C)C(F)(F)F)C1=O has a remaining binding of 100% (cell-free assay; competition with immobilised ligand; 1 µM).
The remaining binding of CN(C)c1ncc(F)c(-c2cnn3ncccc23)n1 is reported as 63% (binding; 1 µM).
With CCCCN(CCCC)C(=O)CN1C[C@@H](c2cc(OC)c3c(c2)OCO3)[C@H](C(=O)O)[C@H]1CC(C)(C)CCC the remaining binding was 100% (cell-free assay; competition with immobilised ligand; 1 µM).
N[C@H]1CCN(c2nccc(-c3cnn4ncccc34)n2)C1 gave a remaining binding of 100% (binding; 1 µM).
